Test [1] concerns Glycine max. The experiment in a line: Inhibition of soybean lipoxygenase assessed as conversion of sodium linoleate to 13-hydroperoxylinoleate at 100 uM. In a few lines: (§1)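 Soybean lipoxygenase solution (1/9×10^-4 w/v in saline) incubated at room temperature with sodium linoleate and compound in DMSO. Conversion to 13-hydroperoxylinoleate recorded at 234 nm and compared with a standard inhibitor. At least triplicate.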

Test [2] relates to Radical scavenging activity. Description: Antioxidant activity assessed as DPPH radical scavenging activity at 100 uM after 20 mins by spectrophotometry. Format: functional. In a few lines:
(§2)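 DPPH at 0.05 mM in absolute ethanol mixed with an equal volume of compound in DMSO. Mixture shaken and left 20 or 60 min. Absorbance read at 517 nm to give percent activity. Three replicates averaged.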
In general terms: DPPH is a stable violet radical that fades when it is reduced.

Test [3] in a line: Antioxidant activity assessed as inhibition of AAPH-induced lipid peroxidation at 100 uM. Format: functional. The essentials:
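Run at 37 °C in 0.05 M phosphate buffer pH 7.4 with 10 μL of 16 mM sodium linoleate (stock), compound in DMSO (10 μL). Oxidation started in air by 50 μL of 40 mM AAPH (stock). Conjugated diene formation followed as rising absorbance at 234 nm. Controls carried the same DMSO level. At least triplicate.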

For test [4], the system named is Radical scavenging activity. The experiment in a line: Antioxidant activity assessed as DPPH radical scavenging activity at 100 uM after 60 mins by spectrophotometry. Format: functional. In a few lines: as §2
Test [5] is described as follows: Inhibition of soybean lipoxygenase assessed as conversion of sodium linoleate to 13-hydroperoxylinoleate. On the set-up: species or system Glycine max. In a few lines:
as §1

For test [6], the system named is Glycine max. Description: Inhibition of soybean lipoxygenase assessed as conversion of sodium linoleate to 13-hydroperoxylinoleate at 50 uM. The essentials: as §1
Test [7] deals with Glycine max. The experiment in a line: Inhibition of soybean lipoxygenase assessed as conversion of sodium linoleate to 13-hydroperoxylinoleate at 10 uM. The essentials:
as §1

For the next test, the system named is Rattus norvegicus. Description: Antiinflammatory activity in Fisher 344 rat assessed as inhibition of carrageenan-induced paw edema at 0.01 mmol/Kg, ip administered simultaneously with carrageenan measured after 3.5 hrs relative to control. The class given is functional. Conditions: Fisher 344, ip. In a few lines: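 Fischer-344 rats of both sexes (pregnant females excluded), 6–15 per group. Oedema induced in right hind paw by intradermal 0.1 ml 2% carrageenan in water. Compounds suspended in water with a few drops Tween 80, given ip at carrageenan injection. Rats killed at 3.5 h. Injected minus uninjected paw weight compared with water-treated controls as % inhibition. Mean of two experiments.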
Background: Carrageenan injected into the paw causes an acute inflammation.

Active and inactive are the calls of the source. The rule behind the calls is not given here.

As usually defined, the inhibition is the relative decrease from the control value, in per cent. Broadly, the IC50 is the concentration needed to halve the response being measured. For orientation: inhibition in vivo means the change of the read-out against control, counted positive when it falls.

Regarding `O=C(O)/C=C/C(=O)n1cc(C(=O)Nc2cccc([N+](=O)[O-])c2)c2ccccc21`, the inhibition in the test with Glycine max [1] amounted to 26%; in test [3], 94%. In test [2], the result was inactive.

With `COc1cc(NC(=O)c2cn(C(=O)CCC(=O)O)c3ccccc23)cc(OC)c1OC`, the inhibition in the test with Glycine max [1] is 10%; in test [3] it was 34%. Also, the Activity in test [2] stood at 12.5%.

Take `COc1cc(NC(=O)c2cn(C(=O)/C=C\C(=O)O)c3ccccc23)cc(OC)c1OC`: the inhibition in the test with Glycine max [1] was 42%; in test [3], 8%. Moreover, the Activity in test [2] was 2%.

Turning to `CC(Cc1ccc(O)c(O)c1)C(C)Cc1ccc(O)c(O)c1` (stereo not given), the Activity turned out to be 81% in test [2] and 83% in test [4].

With `O=C(O)/C=C/c1ccc(O)c(O)c1` [CAFFEIC ACID], in test [5], the IC50 is 600 µM. In addition, the Activity in test [2] was determined as 5.5%. The inhibition in test [3] was 17.5%.

For `COc1ccc(NC(=O)c2cn(C(=O)/C=C/c3cc(OC)c(OC)cc3OC)c3ccccc23)c(OC)c1`, the inhibition in the test with Glycine max [1] was 69%; in test [3], 42%. Also, the Activity in test [2] turned out to be 5%.

Consider `COc1cc(OC)c(OC)cc1/C=C/C(=O)n1ccc(/C(C)=C/C(=O)OC(C)(C)C)c1`, for which the inhibition in the test on Glycine max [1] was 39%; in test [3] it was 46%. Also, the Activity in test [2] amounted to 8%.

`COc1cc(OC)c(OC)cc1/C=C/C(=O)n1cc(/C=C/C(=O)OC(C)(C)C)c2ccccc21`: the inhibition in the test with Glycine max [1] was 85%; with Glycine max [6] it was 85%; in test [3], 80%; in the test with Glycine max [7], 0%. Also, the Activity in test [2] amounted to 8.3%.

As for `COc1cc(C)c(/C=C/C(C)=C/C=C/C(C)=C/C(=O)O)c(C)c1C` [ACITRETIN], the inhibition in the test with Glycine max [1] was determined as 1%; in test [3] it was 85%. Further, the inhibition in vivo at 10 µmol/kg in the test on Rattus norvegicus worked out at 63%. Besides, in test [2], the result was inactive.

For `COc1ccc2c(c1)c(CC(=O)O)c(C)n2C(=O)c1ccc(Cl)cc1` [INDOMETHACIN], the inhibition in vivo at 10 µmol/kg in the test on Rattus norvegicus turned out to be 47%.

As for `COc1cc(OC)c(C2CC(=O)n3c2c(/C=C/C(=O)O)c2ccccc23)cc1OC` (stereo not given), the inhibition in vivo at 10 µmol/kg with Rattus norvegicus stood at 9%. Moreover, the IC50 in test [5] was 45.2 µM. Moreover, the Activity in test [2] turned out to be 12%. For the same molecule, in test [3], the inhibition came to 57%.

Consider `COc1cc(NC(=O)c2cn(C(=O)/C=C/C(=O)O)c3ccccc23)cc(OC)c1OC`, for which the inhibition with Glycine max [1] worked out at 57%; in test [3], 64%. In test [2], the Activity came to 26%.

For `O=C(O)/C=C/C(=O)n1cc(C(=O)Nc2ccccc2)c2ccccc21`, the half-maximal inhibitory concentration (IC50) in test [5] was determined as 52.4 µM. Besides, the Activity in test [2] was found to be 1%. For the same molecule, the inhibition in test [3] came out at 85%.

In the case of `COc1ccc(NC(=O)c2cn(C(=O)/C=C/C(=O)O)c3ccccc23)c(OC)c1`, the inhibition in vivo at 10 µmol/kg with Rattus norvegicus was determined as 46%. In addition, the IC50 in test [5] stood at 35 µM. Further, the Activity in test [2] was 10%. In test [3], the inhibition stood at 77%.

Take `CC(C)(C)OC(=O)/C=C1/c2ccccc2-c2c(NC(=O)/C=C/c3ccc4c(c3)OCO4)cccc21`: the inhibition was 43% with Glycine max [1] and 49% in test [3]. Further, the result in test [2] was inactive. Also, in test [4], the Activity was 6%.

For the molecule `Cc1c(C)c2c(c(C)c1O)CCC(C)(C(=O)O)O2` (stereo not given), the inhibition in test [3] worked out at 63%.

`O=C(O)/C=C/c1cn(C(=O)/C=C/c2ccc3c(c2)OCO3)c2ccccc12`: the inhibition in vivo at 10 µmol/kg in the test on Rattus norvegicus is 34%. The IC50 in test [5] was determined as 65 µM. Besides, the Activity in test [2] turned out to be 21%. In test [3], the inhibition turned out to be 22%.

Take `CC(C)(C)OC(=O)/C=C/c1cn(C(=O)/C=C/c2ccc3c(c2)OCO3)c2ccccc12`: in test [5], the IC50 worked out at 82.5 µM. For the same molecule, the Activity in test [2] is 13%. Further, the inhibition in test [3] is 95%.

Turning to `COc1ccc(NC(=O)c2cn(C(=O)/C=C/C(=O)OC(C)(C)C)c3ccccc23)c(OC)c1`, the inhibition in vivo at 10 µmol/kg with Rattus norvegicus turned out to be 58.6%. The IC50 in test [5] stood at 100 µM. In addition, the Activity in test [2] came out at 5%. Also, the inhibition in test [3] came to 68%.

The values are drawn from ChEMBL document CHEMBL1154722, “Syntheses and evaluation of the antioxidant activity of acitretin analogs with amide bond(s) in the polyene spacer” (Eur J Med Chem, 2010).
